The target of series [1] is Cathepsin K (Homo sapiens) (UniProt P43235). The series is described as follows: Inhibitory constant against human cathepsin K using Z-Phe-Arg-AMC substrate. Conditions: read-out: Ki app.
Another series deals with Procathepsin L (Homo sapiens, UniProt P07711). The series is described as follows: Inhibitory constant against human cathepsin L using Z-Phe-Arg-AMC substrate. As to conditions: read-out: Ki app. Summed up:
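Recombinant human cathepsin L at 500 pM in 50 mM MES pH 5.5, 2.5 mM DTT, 2.5 mM EDTA, 10% DMSO. Enzyme preincubated with inhibitor (8 concentrations) 30 min at 21–24 °C. Reaction started with 10 μM Z-Phe-Arg-AMC; AMC fluorescence (ex 355/em 460 nm) over first ~5 min. Ki(app) fitted with Morrison tight-binding model.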

Another series has as its target Cathepsin S (Homo sapiens, UniProt P25774). The series is described as follows: Inhibitory constant against human cathepsin S using Z-Val-Val-Arg-AMC substrate. As to conditions: read-out: Ki app. A digest of the protocol: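 Recombinant human cathepsin S at 500 pM in 50 mM MES pH 6.5, 2.5 mM β-mercaptoethanol, 2.5 mM EDTA, 100 mM NaCl, 0.001% BSA, 10% DMSO. 30 min enzyme–inhibitor preincubation at 21–24 °C, 8 inhibitor concentrations. Started with 60 μM Z-Val-Val-Arg-AMC; initial rates by AMC fluorescence (ex 355/em 460). Ki(app) by Morrison tight-binding fit.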

In a further series the target is Cathepsin B (Homo sapiens, UniProt P07858). Put plainly: Inhibitory constant against human cathepsin B using Boc-Leu-Lys-Arg-AMC substrate. As to conditions: read-out: Ki app.
The test system of series [2] is Rattus norvegicus. The series is described as follows: Terminal half-life in rat administered with 0.5 mg/kg, iv. The format is functional, organism-based. The arrangement: dose 0.5 mg/kg. Summed up: (§1)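 Rats, three per study, cassette iv dosing of up to four compounds. Formulation DMSO (<20%), PEG 400 (<20%) and water at 0.5 mg/mL per compound, given at 1 mL/kg for 0.5 mg/kg per compound.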

Series [3] has as its system Rattus norvegicus. Put plainly: Mean residence time in rat administered with 0.5 mg/kg, iv. It counts as functional, organism-based. The arrangement: dose 0.5 mg/kg. A digest of the protocol:
as §1

In another series the test system is Osteoclast. Put plainly: In vitro bone resorption in isolated rabbit osteoclasts. It counts as functional, cell-based. Conditions: Oryctolagus cuniculus. A digest of the protocol: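 Bovine bone degraded by isolated rabbit osteoclasts; collagen degradation read by ELISA. 8-point dose–response curves; IC50 derived.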
Series [4] in a line: Maximum concentration in rat administered with 0.5 mg/kg, iv. The format is ADME, organism-based. Also on record: dose 0.5 mg/kg, route intravenous. As to conditions: in vivo.

Where only a bound is given, the exact number is not on record here.

Chain of Procathepsin L (P07711 whole entry): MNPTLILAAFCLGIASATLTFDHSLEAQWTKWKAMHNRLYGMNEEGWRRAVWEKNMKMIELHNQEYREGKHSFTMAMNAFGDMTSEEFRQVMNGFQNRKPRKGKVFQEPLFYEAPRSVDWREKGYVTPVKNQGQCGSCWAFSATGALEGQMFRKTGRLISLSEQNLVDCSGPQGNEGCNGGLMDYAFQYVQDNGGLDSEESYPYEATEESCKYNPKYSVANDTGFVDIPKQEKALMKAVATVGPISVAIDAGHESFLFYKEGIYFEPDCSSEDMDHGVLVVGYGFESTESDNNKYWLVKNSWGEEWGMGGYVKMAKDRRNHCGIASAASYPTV
Chain of Cathepsin S (P25774 whole entry): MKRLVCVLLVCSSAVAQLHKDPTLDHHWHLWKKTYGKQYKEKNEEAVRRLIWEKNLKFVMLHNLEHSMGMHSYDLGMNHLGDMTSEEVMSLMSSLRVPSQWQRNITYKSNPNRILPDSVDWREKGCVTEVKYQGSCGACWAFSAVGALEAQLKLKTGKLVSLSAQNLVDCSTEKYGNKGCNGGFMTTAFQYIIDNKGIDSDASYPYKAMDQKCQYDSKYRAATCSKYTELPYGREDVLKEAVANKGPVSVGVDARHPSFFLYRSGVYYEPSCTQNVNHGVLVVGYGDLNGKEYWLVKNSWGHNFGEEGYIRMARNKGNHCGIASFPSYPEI

Regarding `N#CCNC(=O)C1(NC(=O)c2cccc(Br)c2)CCCCC1`, the Ki in series [1] amounted to 0.23 µM; on Procathepsin L, 7.9 µM; at Cathepsin S, 6.2 µM; at Cathepsin B, 7.9 µM.
Take `CC(C)C[C@](C)(NC(=O)OCc1ccccc1)C(=O)NCC#N`: the Ki in series [1] is 1.8 µM; on Procathepsin L it was over 150 µM; on Cathepsin S it was 4.2 µM; on Cathepsin B it was over 150 µM.
Turning to `CN(C)c1ccc(-c2ccc(C(=O)NC3(C(=O)NCC#N)CCCCC3)cc2)cc1`, the Ki in series [1] stood at 0.002 µM; on Procathepsin L, 3.2 µM; on Cathepsin S, 5.7 µM; on Cathepsin B, 0.68 µM.
For the compound `N#CCNC(=O)[C@H](Cc1ccc2ccccc2c1)NC(=O)OCc1ccccc1`, the Ki in series [1] was found to be 30 µM; at Procathepsin L it was 0.054 µM; at Cathepsin S it was 0.18 µM; on Cathepsin B, 3 µM.
Consider `N#CCNC(=O)C1(NC(=O)c2ccc(Br)s2)CCCCC1`, for which the Ki in series [1] was found to be 0.016 µM; at Procathepsin L, 5.9 µM; on Cathepsin S it was 1.4 µM; at Cathepsin B, 3.1 µM.
One may read the IC50 as the concentration that inhibits the measured activity by half. High values mean lower potency, low ones higher potency. By Cmax is commonly meant the maximum level reached in the sampled fluid or tissue. Take `CN1CCN(Cc2nc(-c3ccc(C(=O)NC4(C(=O)NCC#N)CCCCC4)cc3)cs2)CC1`: the Ki in series [1] turned out to be 0.00094 µM; on Procathepsin L it was 19 µM; on Cathepsin S, 42 µM; on Cathepsin B it was 1.5 µM. For the same compound, the T1/2 in the series with Rattus norvegicus [2] came to 77 min. The MRT with Rattus norvegicus [3] came out at 75 min. This compound also showed an IC50 in the series with Osteoclast of 0.06 µM. Besides, in series [4], the concentration peaked (Cmax) at 430 nM.
Regarding `COCCN1CCN(c2nc(-c3ccc(C(=O)NC4(C(=O)NCC#N)CCCCC4)cc3)cs2)CC1`, the Ki in series [1] amounted to 0.00048 µM; on Procathepsin L it was 6.4 µM; on Cathepsin S it was 20 µM; at Cathepsin B, 1.3 µM. The T1/2 with Rattus norvegicus [2] stood at 118 min. In the series on Rattus norvegicus [3], this compound showed an MRT of 41 min. This compound yielded a concentration for half-maximal inhibition (IC50) in the series with Osteoclast of 0.004 µM. This compound gave a Cmax in series [4] of 1780 nM.
`N#CCNC(=O)C1(NC(=O)c2ccc(-c3csc(N4CC[C@@H](N)C4)n3)cc2)CCCCC1`: the Ki in series [1] was found to be 0.0014 µM; at Procathepsin L it was 7.5 µM; at Cathepsin S it was 4.5 µM; at Cathepsin B, 3 µM. The T1/2 in the series on Rattus norvegicus [2] was determined as 53 min. Besides, the MRT in the series with Rattus norvegicus [3] came out at 53.6 min. In addition, 0.052 µM corresponded to half-maximal inhibition in the series on Osteoclast (IC50). In series [4], this compound returned a Cmax of 840 nM.
As for `N#CCNC(=O)C1(NC(=O)c2ccc(Br)cc2)CCCCC1`, the Ki was 0.018 µM in series [1], 17 µM on Procathepsin L, 10 µM on Cathepsin S and 2.3 µM at Cathepsin B.
For `CN1CCN(c2ccc(C(=O)NC3(C(=O)NCC#N)CCCCC3)cc2)CC1`, the Ki in series [1] was determined as 0.0015 µM; on Procathepsin L, 9.6 µM; at Cathepsin S, 16 µM; on Cathepsin B it was 2.7 µM.
As to `N#CCNC(=O)C1(NC(=O)c2ccc(-c3ccc(-c4ccno4)cc3)cc2)CCCCC1`, the Ki in series [1] stood at 0.0054 µM; at Procathepsin L, 0.42 µM; at Cathepsin S, 2.5 µM; at Cathepsin B it was 1.8 µM. The same compound yielded a 50% inhibitory concentration (IC50) in the series on Osteoclast of 0.037 µM.
For `N#CCNC(=O)C1(NC(=O)c2ccc(N)cc2)CCCCC1`, the Ki in series [1] came out at 0.032 µM; on Procathepsin L it was 45 µM; at Cathepsin S, 6.5 µM; on Cathepsin B, 10 µM.
Regarding `CN1CCN(S(=O)(=O)c2ccc(C(=O)NC3(C(=O)NCC#N)CCCCC3)cc2)CC1`, the Ki in series [1] turned out to be 0.013 µM; on Procathepsin L, 71 µM; at Cathepsin S, 102 µM; at Cathepsin B, 3.1 µM.
In the case of `N#CCNC(=O)C1(NC(=O)c2ccc(N3CCOCC3)cc2)CCCCC1`, the Ki stood at 0.019 µM in series [1], 50 µM on Procathepsin L, 42 µM at Cathepsin S and 8.6 µM at Cathepsin B.
For `CCCC[C@H](NC(=O)OCc1ccccc1)C(=O)NCC#N` the same measures were 0.49 µM, 37 µM, 0.86 µM and over 150 µM.
With `C#Cc1ccc(C(=O)NC2(C(=O)NCC#N)CCCCC2)cc1`, the Ki amounted to 0.013 µM in series [1], 18 µM on Procathepsin L, 15 µM on Cathepsin S and 1.1 µM on Cathepsin B.
On to `CN1CCC(N(C)c2ccc(-c3ccc(C(=O)NC4(C(=O)NCC#N)CCCCC4)cc3)cc2)C1` (stereo not given), for which the Ki in series [1] was under 0.00025 µM; on Procathepsin L, 2 µM; on Cathepsin S, 8.7 µM; at Cathepsin B it was 0.34 µM. The compound further registered an IC50 with Osteoclast of 0.033 µM.
Turning to `CCCN1CCN(c2ccc(C(=O)NC3(C(=O)NCC#N)CCCCC3)cc2)CC1` [BALICATIB], the Ki was determined as 18 µM on Procathepsin L, 28 µM at Cathepsin S and 2.9 µM on Cathepsin B.
As to `CC(C)(C)[C@H](NC(=O)OCc1ccccc1)C(=O)NCC#N`, the Ki is 1.9 µM in series [1], over 150 µM at Procathepsin L, over 150 µM at Cathepsin S and over 150 µM at Cathepsin B.
For `N#CCNC(=O)[C@@H](NC(=O)OCc1ccccc1)c1ccccc1`, the Ki is 17 µM in series [1], 88 µM on Procathepsin L, 3.5 µM at Cathepsin S and over 150 µM at Cathepsin B.
As for `CN1CCC[C@H]1COc1ccc(-c2ccc(C(=O)NC3(C(=O)NCC#N)CCCCC3)cc2)cc1`, the Ki in series [1] was under 0.00025 µM; on Procathepsin L it was 4 µM; at Cathepsin S, 10 µM; at Cathepsin B it was 0.59 µM. This compound also came in with an IC50 in the series with Osteoclast of 0.024 µM.
`CN(C)c1ccc(C(=O)NC2(C(=O)NCC#N)CCCCC2)cc1`: the Ki in series [1] worked out at 0.0033 µM; at Procathepsin L it was 48 µM; at Cathepsin S it was 35 µM; at Cathepsin B, 5.2 µM.
For `N#CCNC(=O)C1(NC(=O)c2cccc(-c3ccccc3)c2)CCCCC1` the same measures were 0.21 µM, 22 µM, 1.9 µM and 8.3 µM.
For `N#CCNC(=O)C1(NC(=O)OCc2ccccc2)CCCCC1` the same measures were 0.084 µM, 95 µM, 31 µM and 64 µM.
For the compound `N#CCNC(=O)C1(NC(=O)CCc2ccccc2)CCCCC1`, the Ki in series [1] is 0.41 µM; at Procathepsin L, over 150 µM; at Cathepsin S, 34 µM; at Cathepsin B, 99 µM.
Taken in the same sequence, the figures for `CC(C)(C)C[C@H](NC(=O)OCc1ccccc1)C(=O)NCC#N` were 0.23 µM, 23 µM, 0.15 µM and 63 µM.
For `CC(C)C[C@@H](NC(=O)OCc1ccccc1)C(=O)NCC#N` the same measures were 13 µM, over 150 µM, 13.6 µM and over 150 µM.
Taken in the same sequence, the figures for `CC[C@H](C)[C@H](NC(=O)OCc1ccccc1)C(=O)NCC#N` were 1.5 µM, 25 µM, 14 µM and 70 µM.
As for `N#CCNC(=O)C1(NC(=O)c2csc(-c3ccncc3)n2)CCCCC1`, the Ki in series [1] is 0.15 µM; on Procathepsin L, over 150 µM; at Cathepsin S it was 4 µM; on Cathepsin B, 9.3 µM.
Taken in the same sequence, the figures for `C[C@@H](O)[C@H](NC(=O)OCc1ccccc1)C(=O)NCC#N` were 11 µM, 14 µM, 42 µM and over 150 µM.
`N#CCNC(=O)C1(NC(=O)c2ccc(-c3csc(CN4CCOCC4)n3)cc2)CCCCC1`: the Ki came out at 0.0087 µM in series [1], 2.2 µM on Procathepsin L, 0.25 µM at Cathepsin S and 3.8 µM on Cathepsin B. In the series on Rattus norvegicus [3], this compound displayed an MRT of 15.6 min. For the same compound, the half-inhibitory concentration (IC50) with Osteoclast stood at 0.21 µM. For the same compound, the peak level in series [4] (Cmax) was 550 nM.
With `CN1CCN(C(=O)c2ccc(C(=O)NC3(C(=O)NCC#N)CCCCC3)cc2)CC1`, the Ki is 0.014 µM in series [1], over 150 µM on Procathepsin L, 110 µM at Cathepsin S and 13 µM at Cathepsin B.
Taken in the same sequence, the figures for `N#CCNC(=O)C1(NC(=O)OCc2ccccc2)CC1` were over 150 µM, over 150 µM, over 150 µM and over 150 µM.
Taken in the same sequence, the figures for `CC(C)C[C@H](NC(=O)OCc1ccccc1)C(=O)NCC#N` were 0.0347 µM, 2.79 µM, 0.143 µM and 123 µM.
For `N#CCNC(=O)C1(NC(=O)c2ccc(-c3ccccc3)cc2)CCCCC1`, the Ki in series [1] was found to be 0.0062 µM; on Procathepsin L, 23 µM; on Cathepsin S it was 8.8 µM; on Cathepsin B it was 1.3 µM.
For `CC(C[C@H](NC(=O)OCc1ccccc1)C(=O)NCC#N)C(F)(F)F` (stereo not given in full) the same measures were 0.35 µM, 22 µM, 0.4 µM and over 150 µM.
In the case of `N#CCNC(=O)C1(NC(=O)OCc2ccccc2)CCCC1`, the Ki in series [1] is 1.5 µM; at Procathepsin L, over 150 µM; at Cathepsin S, over 150 µM; at Cathepsin B, 110 µM.

The values above are taken from ChEMBL document CHEMBL1141198, “Design and synthesis of tri-ring P3 benzamide-containing aminonitriles as potent, selective, orally effective inhibitors of cathepsin K” (J Med Chem, 2005).
